In ChEMBL document CHEMBL2429723, “Design and synthesis of MMP inhibitors with appended fluorescent tags for imaging and visualization of matrix metalloproteinase enzymes” (Bioorg Med Chem Lett, 2013) one finds IC50 and Drug uptake data, which are given here for six compounds.

pIC50: −log10 of the molar value.

Data set [1] deals with 72 kDa type IV collagenase (Homo sapiens, UniProt P08253). The data set can be described thus: Inhibition of human recombinant MMP2 using Mca-Lys-Pro-Leu-Gly-Leu-Dpa-Ala-Arg-NH2 as substrate by fluorescence plate reader analysis. In a few lines:
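rhMMP2 activated with 1 mM APMA in assay buffer (50 mM Tris, 10 mM CaCl2, 150 mM NaCl, 0.05% Brij-35, pH 7.5), 37 °C, 1 h, then diluted to 248 ng/mL. Enzyme and test samples combined at ambient temperature; substrate (25 µM) added to start. Kinetic fluorescence at 320 nm excitation/405 nm emission; blank-subtracted duplicates; IC50 from six-point curves.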

In data set [2] the target is Matrix metalloproteinase-9 (Homo sapiens, UniProt P14780). Kind of data set: Inhibition of human MMP9.
Data set [3] has as its target Matrix metalloproteinase-14 (Homo sapiens, UniProt P50281). Kind of data set: Inhibition of human recombinant MMP14 using Mca-Lys-Pro-Leu-Gly-Leu-Dpa-Ala-Arg-NH2 as substrate by fluorescence plate reader analysis. In a few lines:
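Enzyme and test samples combined at ambient temperature; substrate (20 µM) added to start. Kinetic read at 320/405 nm, substrate blank subtracted, duplicates, IC50 from six-point dose-response curves.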

The next data set deals with MCF7. The data set can be described thus: Cellular uptake in human MCF7 cells over-expressing MMP14 by confocal microscopy relative to control. The data set is classed as ADME, cell-based. The method, boiled down: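 MMP-14-overexpressing and parental MCF7 cells incubated with the conjugate at 37 °C and imaged by confocal microscopy, parental cells serving as comparison.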

72 kDa type IV collagenase, sequence (P08253 whole entry): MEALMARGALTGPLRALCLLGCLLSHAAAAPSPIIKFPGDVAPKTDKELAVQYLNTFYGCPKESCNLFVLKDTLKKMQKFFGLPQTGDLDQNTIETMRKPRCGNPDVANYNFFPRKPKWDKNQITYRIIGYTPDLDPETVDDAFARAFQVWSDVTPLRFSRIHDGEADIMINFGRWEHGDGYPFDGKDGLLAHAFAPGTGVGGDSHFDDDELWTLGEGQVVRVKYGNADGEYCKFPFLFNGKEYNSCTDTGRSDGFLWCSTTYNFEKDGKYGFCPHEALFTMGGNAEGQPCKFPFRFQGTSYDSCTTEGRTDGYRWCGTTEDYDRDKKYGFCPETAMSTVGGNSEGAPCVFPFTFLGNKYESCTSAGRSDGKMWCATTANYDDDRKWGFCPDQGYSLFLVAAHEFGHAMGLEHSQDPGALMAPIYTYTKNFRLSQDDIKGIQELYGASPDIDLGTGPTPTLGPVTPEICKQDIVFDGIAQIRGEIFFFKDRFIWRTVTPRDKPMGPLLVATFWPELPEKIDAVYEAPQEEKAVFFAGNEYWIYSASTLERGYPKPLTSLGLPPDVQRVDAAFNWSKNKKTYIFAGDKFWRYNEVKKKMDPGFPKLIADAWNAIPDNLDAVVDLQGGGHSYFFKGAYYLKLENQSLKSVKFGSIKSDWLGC
Matrix metalloproteinase-9, sequence (P14780 whole entry): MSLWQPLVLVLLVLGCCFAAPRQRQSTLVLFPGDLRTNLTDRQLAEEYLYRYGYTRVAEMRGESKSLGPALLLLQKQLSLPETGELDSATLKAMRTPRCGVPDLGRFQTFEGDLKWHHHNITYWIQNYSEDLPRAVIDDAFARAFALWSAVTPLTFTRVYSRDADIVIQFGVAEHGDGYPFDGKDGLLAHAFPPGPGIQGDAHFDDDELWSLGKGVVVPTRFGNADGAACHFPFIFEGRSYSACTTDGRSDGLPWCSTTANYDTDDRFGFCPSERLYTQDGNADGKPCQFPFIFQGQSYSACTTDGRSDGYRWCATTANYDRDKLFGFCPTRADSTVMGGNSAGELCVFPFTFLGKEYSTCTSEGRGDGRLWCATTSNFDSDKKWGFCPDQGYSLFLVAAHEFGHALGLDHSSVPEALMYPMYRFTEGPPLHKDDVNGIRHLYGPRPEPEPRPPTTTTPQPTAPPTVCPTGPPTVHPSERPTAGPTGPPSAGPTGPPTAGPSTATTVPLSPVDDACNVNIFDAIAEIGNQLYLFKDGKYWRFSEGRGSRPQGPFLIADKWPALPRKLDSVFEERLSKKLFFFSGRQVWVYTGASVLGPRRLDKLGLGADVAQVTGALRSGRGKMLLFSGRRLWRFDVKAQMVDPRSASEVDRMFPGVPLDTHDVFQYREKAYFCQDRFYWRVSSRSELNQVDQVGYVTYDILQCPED

With `O=C(NO)C1(S(=O)(=O)c2ccc(Oc3ccc(OC(F)(F)F)cc3)cc2)CCN(C2CC2)CC1`, the pIC50 (usually the IC50 on a negative log10 scale, so that one unit is a factor of ten) in data set [1] was above 9.00.
Regarding `CC(C)(C)NC(=O)c1nc(N)c(C(=O)NCCC(=O)N2CCC(C(=O)NO)(S(=O)(=O)c3ccc(Oc4ccc(OC(F)(F)F)cc4)cc3)CC2)nc1N`, the negative logarithm of the IC50 (pIC50) in data set [1] was 8.29; in data set [2] it was 8.39.
For `Nc1nc(C(=O)N2CCC(C(=O)NO)(S(=O)(=O)c3ccc(Oc4ccc(OC(F)(F)F)cc4)cc3)CC2)c(N)nc1C(=O)N1CCCC1`, in that order: above 9.00 and above 9.00.
For `CN(C)c1ncc(N2CCC(C(=O)NO)(S(=O)(=O)c3ccc(Oc4ccc(OC(F)(F)F)cc4)cc3)CC2)nc1C#N`, in that order: 8.80 and above 9.00.
In the case of `N[C@@H](CCCCNC(=O)c1ccc2c(c1)C(=O)OC21c2ccc(O)cc2Oc2cc(O)ccc21)C(=O)N1CCC(C(=O)NO)(S(=O)(=O)c2ccc(Oc3ccc(OC(F)(F)F)cc3)cc2)CC1`, the pIC50 in data set [3] is 7.00; in data set [1], above 9.00; in data set [2], above 9.00. Further, the Drug uptake result in the data set with MCF7 is “Active”.
`CC1(C)C(/C=C/C2=C(N3CCC(C(=O)NO)(S(=O)(=O)c4ccc(Oc5ccc(OC(F)(F)F)cc5)cc4)CC3)C(=C/C=C3/N(CCCCS(=O)(=O)O)c4ccccc4C3(C)C)/CCC2)=[N+](CCCCS(=O)(=O)[O-])c2ccccc21`: the pIC50 is 8.55 in data set [1] and 8.80 in data set [2].
